From ChEMBL document CHEMBL2057177, “Analogues of fenarimol are potent inhibitors of Trypanosoma cruzi and are efficacious in a murine model of Chagas disease” (J Med Chem, 2012)
≈ marks a conversion by molar mass, not a printed value.

Key:
Trypanosoma cruzi = assay: Antitrypanosomal activity against trypomastigotes of Trypanosoma cruzi Tulahuen expressing the beta- galactosidase gene infected rat L6 cells after 96 hrs; format: functional, organism-based; settings: L6, 96 h
Summary of the method: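 Tulahuén trypomastigotes expressing β-galactosidase, maintained by serial passage in L6 cells. L6 cells seeded and left 24 h at 37 °C, 5% CO2, then infected at MOI 3 for 48 h. Compound exposure 96 h, benznidazole control. CPRG with 0.3% Nonidet P-40 added, absorbance at 530 nm after 4−6 h. IC50 taken from % inhibition curve; mean of at least two assays.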

L6 = assay: Cytotoxicity against rat L6 cells after 72 hrs by Alamar Blue assay; format: cell-based; settings: L6, 72 h
Summary of the method: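 L6 rat skeletal myoblasts in RPMI 1640 with 10% FBS. Exposed to compound for 72 h, seven-point serial dilutions in triplicate. Alamar Blue read at 570 and 630 nm. IC50 is the mean of at least two assays; podophyllotoxin used as control.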

[1] = Kinetic solubility of the compound at pH 6.5 by nephelometric analysis; format: physicochemical; settings: buffer, read-out: Kinetic_solubility
CYP3A4/5 = CYP3A4/5 (Homo sapiens, UniProt P08684+P20815); assay: Inhibition of CYP3A4/5 in human liver microsomes; format: ADME, Microsome
[2] = Plasma concentration in Swiss mouse at 20 mg/kg, po after 1 hr; format: ADME, organism-based; set-up: dose 20 mg/kg, route oral
Summary of the method: (§1)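 Nonfasted male Swiss outbred mice (23.8–39.9 g), fed throughout. Dosed by oral gavage as solution or suspension in aqueous vehicle. Plasma assayed by LC-MS against blank-plasma standards after acetonitrile precipitation; LLOQ 0.001–0.015 μM.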

[3] = Plasma concentration in Swiss mouse at 20 mg/kg, po after 8 hrs; format: ADME, organism-based; set-up: dose 20 mg/kg, route oral; summary of the method: as §1
[4] = Plasma concentration in Swiss mouse at 20 mg/kg, po after 24 hrs; format: ADME, organism-based; set-up: dose 20 mg/kg, route oral

Row | Compound | IC50 (Trypanosoma cruzi) | IC50 (L6) | also measured
1 | COC(c1ccc(Cl)cc1)(c1cccnc1)c1ccccc1Cl (racemic) | 90 nM | 58700 nM | 
2 | Nc1ncc(C(O)(c2ccc(Cl)cc2)c2cccnc2)s1 (racemic) | 260 nM | 56000 nM | 
3 | OC(c1ccc(Cl)cc1)(c1cncnc1)c1ccccc1F (racemic) |  | > 100000 nM | 
4 | CC(C)Oc1ccc(C(O)(c2cccnc2)c2cnc(Cl)nc2)cc1 (racemic) | 304 nM | > 100000 nM | 
5 | OC(c1ccc(Cl)cc1)(c1ccc(Cl)cc1)c1cncnc1 | 220 nM |  | 
6 | CC(C)Oc1ccc(C(O)(c2ccc(Cl)cc2)c2cccnc2)c(F)c1 (racemic) | 26 nM | 58200 nM | 
7 | OC(c1ccc(Cl)cc1)(c1cccnc1)c1ccccc1C(F)(F)F (racemic) | 120 nM |  | 
8 | [O-][n+]1cncc(C(O)(c2ccc(Cl)cc2)c2ccccc2Cl)c1 (racemic) |  | > 100000 nM | 
9 | NC(=O)c1cccc(C(O)(c2cccnc2)c2ccc(Cl)cc2F)c1 (racemic) | 25 nM | > 100000 nM | solubility kinetic [1]: 50 µg/mL (≈ 140 µM); IC50 (CYP3A4/5): 3900 nM; concentration at 1 h [2]: 10500 nM; concentration at 8 h [3]: 440 nM; concentration at 24 h [4]: 6 nM
10 | Cc1ccc(C(O)(c2ccc(OC(C)C)cc2)c2cccnc2)c(F)c1 (racemic) | 3 nM |  | 
11 | Clc1ccc(C(c2cncnc2)c2ccccc2Cl)cc1 (racemic) |  | > 100000 nM | 
12 | CC(C)CNC(c1ccc(Cl)cc1)(c1cccnc1)c1ccccc1Cl (racemic) | 606 nM |  | 
13 | CC(C)Oc1ccc(C(O)(c2cccnc2)c2ccc(Cl)cc2F)cc1 (racemic) | 1 nM |  | solubility kinetic [1]: 1.6 µg/mL (≈ 4.3 µM); IC50 (CYP3A4/5): 1100 nM
14 | OC(c1ccc(Cl)cc1)(c1cccnc1)c1ccc(F)cc1F (racemic) | 16 nM |  | 
15 | CC(C)Oc1cccc(C(O)(c2ccc(Cl)cc2)c2cccnc2)c1 (racemic) | 82 nM | 67600 nM | 
16 | N#Cc1ccc(C(O)(c2ccc(C(F)(F)F)cc2)c2cccnc2)c(F)c1 (racemic) | 2 nM |  | solubility kinetic [1]: 6.3 µg/mL (≈ 16.9 µM); IC50 (CYP3A4/5): 4100 nM; concentration at 1 h [2]: 1400 nM; concentration at 8 h [3]: 300 nM; concentration at 24 h [4]: 50 nM
17 | OC(c1ccc(C(F)(F)F)cc1)(c1cccnc1)c1ccc(Cl)cc1F (racemic) | 2 nM | > 100000 nM | solubility kinetic [1]: < 1.6 µg/mL; IC50 (CYP3A4/5): 1400 nM; concentration at 1 h [2]: 1240 nM; concentration at 8 h [3]: 230 nM; concentration at 24 h [4]: 3 nM
18 | CC(C)Oc1ccc(C(O)(c2ccc(C(F)(F)F)cc2)c2cccnc2)cc1 (racemic) | 4 nM |  | solubility kinetic [1]: 1.6 µg/mL (≈ 4.13 µM); IC50 (CYP3A4/5): 1400 nM
19 | OC(c1ccc(Br)cc1)(c1ccc(C(F)(F)F)cc1)c1cccnc1 (racemic) | 20 nM |  | 
20 | NC(c1ccc(Cl)cc1)(c1cccnc1)c1ccccc1Cl (racemic) | 90 nM |  | 
21 | CN(C)c1ccc(C(O)(c2ccc(C(F)(F)F)cc2)c2cccnc2)cc1 (racemic) | 6 nM |  | 

Row | Compound | IC50 (Trypanosoma cruzi) | IC50 (L6) | also measured
22 | CC(C)c1ccc(C(O)(c2ccc(C(F)(F)F)cc2)c2cccnc2)cc1 (racemic) | 2 nM | 56300 nM | 
23 | OC(c1ccc(Cl)cc1)(c1ncccn1)c1ccccc1Cl (racemic) |  | > 100000 nM | 
24 | Cc1ccccc1C(O)(c1ccc(Cl)cc1)c1cccnc1 (racemic) |  | 82000 nM | 
25 | CC(C)Oc1ncc(C(O)(c2ccc(Cl)cc2)c2cccnc2)cn1 (racemic) | 60 nM | > 100000 nM | 
26 | Clc1ccc(C(c2ccc(Cl)cc2)c2cccnc2)cc1 | 80 nM | 84700 nM | 
27 | OC(c1ccc(Cl)cc1)(c1ccc(C(F)(F)F)cc1)c1cncnc1 (racemic) | 197 nM | 66800 nM | 
28 | OC(c1ccc(Cl)cc1)(c1ccc(C(F)(F)F)cc1)c1cccnc1 (racemic) | 8 nM |  | 
29 | N#Cc1ccc(C(O)(c2ccc(Cl)cc2)c2cccnc2)cc1 (racemic) | 70 nM | > 100000 nM | 
30 | CS(=O)(=O)Nc1ccc(C(O)(c2ccc(Cl)cc2)c2cccnc2)cc1 (racemic) | 30 nM | > 100000 nM | 
31 | OC(c1ccc(Cl)cc1)(c1cccnc1)c1ccc(Cl)cc1F (racemic) | 10 nM | 59400 nM | solubility kinetic [1]: 1.6 µg/mL (≈ 4.6 µM); IC50 (CYP3A4/5): 900 nM
32 | OC(c1ccc(Cl)cc1)(c1cnccn1)c1ccccc1Cl (racemic) |  | > 100000 nM | 
33 | OC(c1ccc(Cl)cc1)(c1cccnc1)c1ccccc1Br (racemic) | 70 nM |  | 
34 | OC(c1ccc(C(F)(F)F)cc1)(c1ccc(C(F)(F)F)cc1)c1cccnc1 | 15 nM |  | 
35 | OC(c1ccc(Cl)cc1)(c1ccc(Cl)cc1)c1cccnc1 | 95 nM |  | 
36 | OC(c1ccc(Cl)cc1)(c1cccnc1)c1ccccc1Cl (racemic) |  |  | solubility kinetic [1]: 3.1 µg/mL (≈ 9.39 µM); IC50 (CYP3A4/5): 600 nM
37 | OC(c1ccc(Cl)cc1)(c1cccnc1)c1cncs1 (racemic) |  | > 100000 nM | 
38 | OC(c1ccc(Cl)cc1)(c1ccccn1)c1ccccc1Cl (racemic) | 27000 nM | > 100000 nM | 
39 | NC(=O)c1cccc(C(O)(c2ccc(C(F)(F)F)cc2)c2cccnc2)c1 (racemic) | 70 nM | > 100000 nM | 
40 | NC(=O)c1ccc(C(O)(c2ccc(C(F)(F)F)cc2)c2cccnc2)cc1 (racemic) |  | > 100000 nM | 
41 | OC(c1ccc(Cl)cc1)(c1cccnc1)c1cnc(Cl)s1 (racemic) |  | > 100000 nM | 
42 | CC(C)Oc1ccccc1C(O)(c1ccc(Cl)cc1)c1cccnc1 (racemic) |  | 48300 nM | 

Row | Compound | IC50 (Trypanosoma cruzi) | IC50 (L6) | also measured
43 | N#CC(c1ccc(Cl)cc1)(c1cccnc1)c1ccccc1Cl (racemic) | 50 nM |  | 
44 | COc1cccc(C(O)(c2ccc(Cl)cc2)c2cccnc2)c1 (racemic) | 60 nM |  | 
45 | OC(c1ccc(Cl)cc1)(c1cccnc1)c1ccccc1F (racemic) | 35 nM | > 100000 nM | 
46 | OC(c1ccc(Cl)cc1)(c1cccnc1)c1ccsc1 (racemic) |  | > 100000 nM | 
47 | OC(c1ccc(Cl)cc1)(c1ccncn1)c1ccccc1Cl (racemic) |  | > 100000 nM | 
48 | CC(C)C(=O)Nc1ncc(C(O)(c2ccc(Cl)cc2)c2cccnc2)s1 (racemic) | 21 nM |  | 
49 | OC(c1ccc(Cl)cc1)(c1cncnc1)c1cccc(F)c1 (racemic) |  | > 100000 nM | 
50 | OC(c1ccc(Cl)cc1)(c1cccnc1)c1cccc(C(F)(F)F)c1 (racemic) | 70 nM |  | 
51 | OC(c1cccnc1)(c1cccs1)c1ccc(Cl)cc1F (racemic) | 5 nM | > 100000 nM | 
52 | COc1ccc(C(O)(c2ccc(Cl)cc2)c2cccnc2)cc1 (racemic) | 40 nM |  | 
53 | OC(c1ccc(Cl)cc1)(c1cccnc1)c1ccc(Br)cc1F (racemic) | 26 nM | 79200 nM | 
54 | N#Cc1ccc(C(O)(c2ccc(Cl)cc2)c2cccnc2)c(F)c1 (racemic) |  | > 100000 nM | 
55 | Cc1ccc(C(O)(c2ccc(Cl)cc2)c2cncnc2)cc1 (racemic) | 24 nM |  | 
56 | OC(c1ccc(C(F)(F)F)cc1)(c1cccnc1)c1cc2ccccc2s1 (racemic) | 20 nM |  | 
57 | OC(c1ccc(Cl)cc1)(c1cccnc1)c1cncnc1 (racemic) |  | > 100000 nM | solubility kinetic [1]: > 100 µg/mL; IC50 (CYP3A4/5): 5000 nM; concentration at 1 h [2]: 300 nM; concentration at 8 h [3]: < 2 nM
58 | Clc1ccc(C(c2ccc(Cl)cc2)c2cncnc2)cc1 | 683 nM |  | 
59 | OC(c1ccc(Cl)cc1)(c1cccnc1)c1nccs1 (racemic) |  | > 100000 nM | 
60 | N#Cc1cccc(C(O)(c2ccc(Cl)cc2)c2cccnc2)c1 (racemic) |  | > 100000 nM | 
61 | OC(c1ccc(Cl)cc1)(c1cccnc1)c1cccc(F)c1 (racemic) | 100 nM | 66000 nM | 
